Article PMC3823002 (Journal of Cellular and Molecular Medicine, 2009)

Experiments:
[1] = system: FGF2; experiment: STD NMR analysis of peptide/FGF2 interaction; assay type: binding, human; conditions: STD NMR in the presence of 50 μM FGF2, reducing conditions; result in words
How it was run: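 500 MHz STD NMR used 50 µM FGF2 plus 1.9 mM peptide in 30 mM phosphate (95% D2O), 8 mM DTT, 40 mM NaCl, pH 6.8. Saturation lasted 3 s, with a 30 ms T1ρ filter and 192 transients. Off-resonance reference minus saturated spectrum gave STD; the factor is ISTD/I0. A peptide-only control was run. Titrations spanned 1:10–1:100 FGF2:peptide at 280 K.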

[2] = system: endothelial GM7373 cells; experiment: GM7373 cell proliferation triggered by different mitogenic stimuli; assay type: cell-based, bovine
[3] = biological target: FGF2/FGFR1 interaction (Homo sapiens, UniProt P09038); experiment: BIAcore competition: binding of free FGF2 to immobilized sFGFR1; conditions: FGF2 50 nM, sFGFR1(IIIc)/Fc chimera-coated BIAcore sensor chip; for effect on binding of FGF2 to immobilized sFGFR1(IIIc)/Fc chimera: peptide 1.0 μM
FGF2/FGFR1 interaction, sequence (P09038 134-288): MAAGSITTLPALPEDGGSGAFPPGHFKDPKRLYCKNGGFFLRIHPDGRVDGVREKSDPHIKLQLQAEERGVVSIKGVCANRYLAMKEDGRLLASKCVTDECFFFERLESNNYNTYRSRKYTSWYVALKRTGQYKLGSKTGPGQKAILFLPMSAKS

[4] = system: VEGF/VEGFR2/KDR interaction; experiment: BIAcore competition: binding of free VEGF to immobilized sKDR/Fc chimera; design: species or system human; conditions: 45 nM VEGF injected for 4 min., peptide 300 μM; data not shown
How it was run: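 sKDR/Fc (20 µg/ml in 10 mM sodium acetate, pH 5.3) was amine-coupled to an EDC/NHS-activated CM5 chip (~0.06 pmol/mm2), then ethanolamine-neutralized. VEGF (45 nM) was injected for 4 min with or without 300 µM test peptide. Response (RU) was read at end of injection and plotted as percentage of maximal bound analyte.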

[5] = biological target: Fibroblast growth factor-2 (human); experiment: SPR

| IC50 [5] [µM] | Molecule | also measured |
| --- | --- | --- |
| 2000 | Ac-APGAPAEARL-NH2 [PTX3-(104-113) peptide Ac-…-NH2] |  |
| 2000 | H-ARPCA-NH2 [H-ARPCA-NH2, non-acetylated pentapeptide] |  |
| 500 | Ac-ARPCAPGAPAEARL-NH2 [PTX3-(100-113) peptide Ac-…-NH2] |  |
| 300 | Ac-ESLARPCAPGAPAE-NH2 [PTX3-(97-110) peptide Ac-…-NH2] |  |
| 300 | Ac-ESLARPCAPGA-NH2 [PTX3-(97-107) peptide Ac-…-NH2] |  |

The next lines start with the molecule.

| Molecule | IC50 [5] [µM] | also measured |
| --- | --- | --- |
| Ac-GRPCA-NH2 |  | FGF2 binding deduced from STD spectrum [1]: still able to bind FGF2 |
| Ac-ARPCG-NH2 |  | FGF2 binding deduced from STD spectrum [1]: absence of STD signals |
| H-ARPCA-NH2 |  | FGF2 binding deduced from STD spectrum [1]: absence of STD signals |
| Ac-ARPSA-NH2 |  | inhibition of GM7373 cell proliferation, any mitogen ([2]; FGF2, FGF1, FGF8b, VEGF, EGF, DAG, TPA or 10% FCS, control peptide): No inhibition; effect on binding of FGF2 to immobilized sFGFR1(IIIc)/Fc chimera [3]: No effect; FGF2 binding deduced from STD spectrum [1]: reduced STD amplification factor |
| Ac-ARPCA-NH2 |  | GM7373 cell proliferation triggered by FGF2 ([2]; FGF2 0.55 nM, peptide 66 μM, 0.4% FCS, 24 hrs, cell counting, triplicate): inhibits; GM7373 cell proliferation triggered by FGF8b ([2]; FGF8b 1.66 nM, peptide 66 μM, 24 hrs, cell counting, triplicate): inhibits; binding of FGF2 to immobilized FGFR1 ID50 [3]: 30 µM; effect on binding of FGF2 to immobilized sFGFR1(IIIc)/Fc chimera [3]: significantly inhibits; binding of VEGF to immobilized sKDR/Fc chimera [4]: did not prevent |
| Ac-ARACA-NH2 [Ac-ARACA-NH2] | > 3000 |  |
| Ac-GRPCA-NH2 [Ac-GRPCA-NH2] | 80 |  |
| Ac-ARPMA-NH2 [Ac-ARPMA-NH2] | > 3000 |  |
| Ac-ARPSA-NH2 [Ac-ARPSA-NH2] | > 3000 |  |
| Ac-APCRA-NH2 [Ac-APCRA-NH2, partially scrambled pentapeptide] | 800 |  |
| Ac-ARPVA-NH2 [Ac-ARPVA-NH2] | > 3000 |  |
| Ac-ARPCG-NH2 [Ac-ARPCG-NH2] | 1000 |  |
| Ac-GRPCG-NH2 [Ac-GRPCG-NH2] | > 3000 |  |
| Ac-ALPCA-NH2 [Ac-ALPCA-NH2] | > 3000 |  |
| Ac-PARAC-NH2 [Ac-PARAC-NH2, scrambled pentapeptide] | 1000 |  |
